Laboratory results from ChEMBL document CHEMBL3259723, “Membrane active vancomycin analogues: a strategy to combat bacterial resistance” (J Med Chem, 2014).
Active and inactive are the calls of the source. The calls are words filed in the database; no cut-off is given here.

Columns and labels:
HeLa = assay: Cytotoxicity against human HeLa cells assessed as cell survival up to 100 uM after 24 hrs by MTT assay; format: cell-based
Outline: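 HeLa cells grown in DMEM with 10% FBS to 70–80% confluency, then exposed to serially diluted compounds for 24 h at 37 °C, 5% CO2. MTT (5 mg/mL solution) added for 3 h, formazan dissolved in DMSO, A570 read. Survival calculated relative to untreated and 10% Triton X-100 controls.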

Enterococcus faecium [1] = assay: Antibacterial activity against vancomycin-resistant VanA phenotype of Enterococcus faecium ATCC 51559 assessed as induction of membrane depolarization measured at < 3 mins by DiSC3(5) dye-based spectrofluorometric analysis; format: functional, organism-based
Outline: (§1)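 Membrane potential assay with DiSC3(5): dye added to cells until maximal uptake, seen as a fluorescence minimum (about 10 min). Compounds then added and depolarization followed as the fluorescence increase over a further 10 min.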

Enterococcus faecium [2] = assay: Antibacterial activity against vancomycin-resistant VanA phenotype of Enterococcus faecium ATCC 51559 assessed as growth inhibition by broth microdilution method; format: functional
Outline: (§2)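 Broth microdilution per CLSI; compounds serially diluted in sterile water, added to bacteria at 10^5 CFU/mL (diluted from 6 h cultures). Incubated at 37 °C, OD600 read. Triplicate wells, experiment done at least twice. Mean OD plotted against concentration and fitted sigmoidally; MIC taken where OD matches the no-bacteria control.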

Staphylococcus aureus [3] = assay: Antibacterial activity against methicillin-resistant Staphylococcus aureus ATCC 33591 assessed as induction of membrane depolarization measured at < 3 mins by DiSC3(5) dye-based spectrofluorometric analysis; format: functional, organism-based; outline: as §1
Staphylococcus aureus [4] = assay: Antibacterial activity against methicillin-sensitive Staphylococcus aureus MTCC 737 assessed as growth inhibition by broth microdilution method; format: functional
Outline: (§3)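 Broth microdilution per CLSI; compounds serially diluted in autoclaved water. Bacteria grown 6 h in suitable media, diluted to 10⁵ CFU/mL; compound added to bacterial suspension, incubated at 37 °C, OD600 read. Triplicate wells, experiment done at least twice; mean OD versus concentration sigmoidally fitted, MIC taken where OD equals no-bacteria control.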

Staphylococcus aureus [5] = assay: Antibacterial activity against methicillin-resistant Staphylococcus aureus ATCC 33591 assessed as leakage of intracellular potassium ion at 10 uM measured for 10 mins by PBFI-AM dye-based spectrofluorometric analysis relative to control; format: functional
Outline: (§4)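 Mid-log (6 h) cells washed twice and resuspended in 10 mM HEPES pH 7.2 with 0.5% glucose. Signal stabilized 60 s at RT, then 1 μM PBFI-AM added and a 2 min baseline recorded before compound.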

Staphylococcus aureus [6] = assay: Bactericidal activity against methicillin-resistant Staphylococcus aureus ATCC 33591 assessed as log10 reduction of bacterial count at MIC measured over 24 hrs; format: functional
Outline: (§5)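 MRSA in yeast-dextrose broth, starting inoculum 1.6 × 10^8 CFU/mL. […] Samples taken at 0, 1, 2, 3, 6 and 24 h, diluted 10-fold serially in saline and plated on yeast-dextrose agar. Colonies counted after 24 h at 37 °C; log10 CFU/mL reported.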

Enterococcus faecium [7] = assay: Antibacterial activity against vancomycin-resistant VanA phenotype of Enterococcus faecium ATCC 51559 assessed as leakage of intracellular potassium ion at 10 uM measured for 10 mins by PBFI-AM dye-based spectrofluorometric analysis; format: functional, organism-based; outline: as §4
Enterococcus faecium [8] = assay: Potency index, ratio of dalbavancin MIC90 to compound MIC for vancomycin-resistant VanA phenotype of Enterococcus faecium ATCC 51559; format: functional
Staphylococcus aureus [9] = assay: Antibacterial activity against methicillin-resistant Staphylococcus aureus ATCC 33591 assessed as growth inhibition measured after 52 serial passages; format: functional, organism-based
Outline: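 Serial passage: the MIC assay is run against MRSA, then cells from the one-half-MIC well of the previous assay are harvested and inoculated into fresh yeast-dextrose broth for the next MIC assay after 24 h incubation. Repeated for […] passages; MIC plotted against passage number and fold increase in MIC determined.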

Staphylococcus aureus [10] = assay: Bactericidal activity against methicillin-resistant Staphylococcus aureus ATCC 33591 assessed as log10 reduction of bacterial count at 6 times MIC measured over 24 hrs; format: functional; outline: as §5
Enterococcus faecium [11] = assay: Antibacterial activity against vancomycin-sensitive Enterococcus faecium ATCC 19634 assessed as growth inhibition by broth microdilution method; format: functional; outline: as §3
Staphylococcus aureus [12] = assay: Antibacterial activity against vancomycin-intermediate-resistant Staphylococcus aureus assessed as growth inhibition by broth microdilution method; format: functional; outline: as §2
Staphylococcus aureus [13] = assay: Antibacterial activity against methicillin-resistant Staphylococcus aureus ATCC 33591 assessed as induction of cytoplasmic membrane permeabilization measured within 5 mins by propidium iodide uptake assay; format: functional, organism-based
Outline: (§6)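 Mid-log (6 h) cells harvested at 4 °C, washed and resuspended in PBS pH 7.2. Compound added to cells with 10 μM propidium iodide. Fluorescence (ex 535/em 617 nm) monitored 10 min at RT; the rise in PI fluorescence taken as inner membrane permeabilization.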

Staphylococcus aureus [14] = assay: Bactericidal activity against methicillin-resistant Staphylococcus aureus ATCC 33591 infected in 90% human whole blood at 3.6 uM after 3 hrs; format: functional, organism-based
Outline: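 MRSA (30 μL of 10^6 CFU/mL in 0.9% saline) mixed with compound at 3.6 μM and 270 μL fresh human whole blood. Incubated 3 h at 37 °C.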

Enterococcus faecium [15] = assay: Antibacterial activity against vancomycin-resistant VanA phenotype of Enterococcus faecium ATCC 51559 assessed as induction of cytoplasmic membrane permeabilization at 10 uM measured for 10 mins by propidium iodide uptake assay; format: functional, organism-based; outline: as §6
Staphylococcus aureus [16] = assay: Antibacterial activity against methicillin-resistant Staphylococcus aureus ATCC 33591 assessed as growth inhibition by broth microdilution method; format: functional; outline: as §2
[17] = Hemolytic activity in human RBC up to 100 uM after 1 hr; format: ADME, cell-based; details: erythrocyte
Outline: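 Incubated 1 h at 37 °C, then centrifuged and supernatant A540 read. % hemolysis calculated against no-compound wells and 1 vol% Triton X-100 wells taken as 100% lysis.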

Staphylococcus aureus [18] = assay: Antibacterial activity against methicillin-resistant Staphylococcus aureus ATCC 33591 infected in CD-1 mouse neutropenic thigh infection model assessed as reduction of bacterial burden in thigh at 12 mg/kg, iv bid administered as 12 hrs interval measured after 24 hrs; format: functional, organism-based; parameters: dose 12 mg/kg
Outline: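 Neutropenic mouse thigh model: about 50 μL MRSA inoculum injected into the thigh. About 1 h later, iv treatment twice at 12 h intervals with saline, vancomycin or compound at 12 mg/kg. At 24 h, thigh homogenate dilutions plated and incubated overnight at 37 °C; titer expressed as log10 CFU/g thigh.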

[19] = Hemolytic activity in human RBC up to 1000 uM after 1 hr; format: ADME, cell-based; details: erythrocyte
Outline: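 Centrifuged, supernatant A540 read. Controls: no compound and 1 vol % Triton X-100 (100% lysis); % hemolysis = (A − A0)/(Atotal − A0) × 100.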

| Compound | Activity (HeLa) | Activity (Enterococcus faecium [1]) | MIC (Enterococcus faecium [2]) [µM] | Activity (Staphylococcus aureus [3]) | MIC (Staphylococcus aureus [4]) [µM] | Activity (Staphylococcus aureus [5]) | log10cfu (Staphylococcus aureus [6]) | Activity (Enterococcus faecium [7]) | Ratio (Enterococcus faecium [8]) | Activity (Staphylococcus aureus [9]) | log10cfu (Staphylococcus aureus [10]) | MIC (Enterococcus faecium [11]) [µM] | MIC (Staphylococcus aureus [12]) [µM] | Activity (Staphylococcus aureus [13]) | Activity (Staphylococcus aureus [14]) | Activity (Enterococcus faecium [15]) | MIC (Staphylococcus aureus [16]) [µM] | Activity [17] | Activity (Staphylococcus aureus [18]) | Activity [19] |
| --- | --- | --- | --- | --- | --- | --- | --- | --- | --- | --- | --- | --- | --- | --- | --- | --- | --- | --- | --- | --- |
| CCCCCCCCCCCCCC[N+](C)(C)CCCNC(=O)[C@H]1NC(=O)[C@H]2NC(=O)[C@H](NC(=O)[C@@H]3NC(=O)[C@H](CC(N)=O)NC(=O)[C@H](NC(=O)[C@@H](CC(C)C)NC)[C@H](O)c4ccc(c(Cl)c4)Oc4cc3cc(c4O[C@@H]3O[C@H](CO)[C@@H](O)[C@H](O)[C@H]3O[C@H]3C[C@](C)(N)[C@H](O)[C@H](C)O3)Oc3ccc(cc3Cl)[C@H]2O)c2ccc(O)c(c2)-c2c(O)cc(O)cc21.O=C([O-])C(F)(F)F | Non-toxic | Dose-dependent effect | 0.7 | Dose-dependent effect | 1.25 | Active | >5 | Active | 25 | Active | >5 | 0.12 | 0.36 | Dose-dependent effect | Active | Active | 0.65 | Non-toxic | – | – |
| CCCCCCCC[N+](C)(C)CCCNC(=O)[C@H]1NC(=O)[C@H]2NC(=O)[C@H](NC(=O)[C@@H]3NC(=O)[C@H](CC(N)=O)NC(=O)[C@H](NC(=O)[C@@H](CC(C)C)NC)[C@H](O)c4ccc(c(Cl)c4)Oc4cc3cc(c4O[C@@H]3O[C@H](CO)[C@@H](O)[C@H](O)[C@H]3O[C@H]3C[C@](C)(N)[C@H](O)[C@H](C)O3)Oc3ccc(cc3Cl)[C@H]2O)c2ccc(O)c(c2)-c2c(O)cc(O)cc21.O=C([O-])C(F)(F)F | Non-toxic | Dose-dependent effect | 12.5 | Dose-dependent effect | 0.31 | 43% | 8 | Active | – | Active | 3 | 0.15 | 0.4 | Dose-dependent effect | Active | Active | 0.31 | – | Active | Non-toxic |
